Test results from ChEMBL document CHEMBL3621122, “Synthesis of new indole-based bisphosphonates and evaluation of their chelating ability in PE/CA-PJ15 cells” (Eur J Med Chem, 2015).
Calls of active or inactive are those of the source. No cut-off for these calls is given here.

How the values were obtained:
Homo sapiens [1] = organism: Homo sapiens; experiment: Metal chelating activity in human PE/CA-PJ15 cells assessed as decrease in extracellular Ca2+ concentration at 30 uM by FURA-2 AM probe-based spectrophotofluorometric analysis; assay type: functional, cell-based; design: scale not given: the % may be the effect or the level left
How it was run: (§1)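 Cell suspension was diluted into HBSS with 1 mM CaCl2 and lysed with 1% Triton X-100. Ca2+/Fura-2 fluorescence after lysis was set as 100%, and bisphosphonate (10–30 µM) was then added. The fluorescence drop was followed over time and read at 30 µM. Mean of 10 experiments ± SEM.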

Homo sapiens [2] = organism: Homo sapiens; experiment: Metal chelating activity in human PE/CA-PJ15 cells assessed as change in cytosolic Ca2+ concentration at 10 to 30 uM after 50 secs using Ca2+ containing medium by FURA-2 AM probe-based spectrophotofluorometric analysis; assay type: functional, cell-based
How it was run: (§2)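 Cultured PE/CA-PJ15 cells loaded with FURA-2 AM for 60 min at 37 °C in the dark. Cells resuspended in HBSS pH 7.4, either Ca2+-free (0.1 mM EGTA) or with 1 mM Ca2+. Bisphosphonate added to 10 µM, then a second addition 150 s later to 30 µM. Ratio fluorescence read at ex 340/380 nm, em 510 nm, converted to [Ca2+]c. Δ[Ca2+]c (nM) taken 50 s after addition; mean of 10 experiments ± SEM.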

Homo sapiens [3] = organism: Homo sapiens; experiment: Metal chelating activity in human PE/CA-PJ15 cells assessed as change in cytosolic Ca2+ concentration at 10 to 30 uM after 50 secs using Ca2+ free medium by FURA-2 AM probe-based spectrophotofluorometric analysis; assay type: functional, cell-based; how it was run: as §2
[4] = Lipophilicity, log P of the compound; assay type: physicochemical; details: octanol/water
Liver microsome [5] = experiment: Retention time of the compound in human liver microsomes at 5 uM preincubated for 5 mins followed by NADPH addition measured after 30 mins by LC/MS analysis; assay type: ADME; details: 0.5 h
How it was run: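 Microsomal incubation: 0.5 mg protein/ml, 5 µM substrate final, pH 7.4 phosphate, 5 min preincubation at 37 °C, 1 mM NADPH, quenched at 0 and 30 min with cold acetonitrile. Supernatant run by HPLC-MS/MS on a C18 column (100 × 2.1 mm, 40 °C). Mobile phases were water/0.1% formic acid and acetonitrile/0.1% formic acid at 0.3 mL/min, gradient from 0% B.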

Liver microsome [6] = experiment: Drug level in human liver microsomes treated with tetraethyl (3-(indol-3-yl)propane-1,1-diyl)bis(phosphonate) at 5 uM preincubated for 5 mins followed by NADPH addition measured after 30 mins by LC/MS analysis; assay type: ADME; details: 0.5 h
How it was run: (§3)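 Human liver microsomes (0.5 mg protein/ml) with substrate at 5 µM final in 100 mM potassium phosphate pH 7.4. Preincubated 5 min at 37 °C with shaking, then started with 1 mM NADPH. Stopped at 0 and 30 min with cold acetonitrile containing labetalol internal standard. Spun 12,000 g, 5 min, 4 °C; supernatant analysed by HPLC-MS/MS.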

[7] = Drug level in presence of tetraethyl (3-(indol-3-yl)propane-1,1-diyl)bis(phosphonate); assay type: physicochemical
How it was run: (§4)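 Substrate at 5 µM final with human liver microsomes (0.5 mg protein/ml) in 100 mM potassium phosphate pH 7.4, preincubated 5 min at 37 °C with shaking; started with 1 mM NADPH. Stopped at 0 and 30 min with cold acetonitrile containing labetalol internal standard. Protein spun down; supernatant analysed by HPLC-MS/MS for parent remaining.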

Homo sapiens [8] = organism: Homo sapiens; experiment: Metal chelating activity in human PE/CA-PJ15 cells assessed as change in cytosolic Ca2+ concentration at 60 uM after 50 secs using Ca2+ free medium by FURA-2 AM probe-based spectrophotofluorometric analysis; assay type: functional, cell-based
Homo sapiens [9] = organism: Homo sapiens; experiment: Metal chelating activity in human PE/CA-PJ15 cells assessed as change in cytosolic Ca2+ concentration at 60 uM after 50 secs using Ca2+ containing medium by FURA-2 AM probe-based spectrophotofluorometric analysis; assay type: functional, cell-based
Homo sapiens [10] = organism: Homo sapiens; experiment: Increase in cytosolic Ca2+ concentration in human PE/CA-PJ15 cells after 50 secs using Ca2+ containing medium by FURA-2 AM probe-based spectrophotofluorometric analysis; assay type: functional, cell-based; how it was run: as §2
Homo sapiens [11] = organism: Homo sapiens; experiment: Metal chelating activity in human PE/CA-PJ15 cells assessed as decrease in cytosolic Ca2+ concentration at 10 to 30 uM after 50 secs using Ca2+ free medium by FURA-2 AM probe-based spectrophotofluorometric analysis
Liver microsome [12] = experiment: Drug level in human liver microsomes treated with tetraethyl (3-(5-fluoroindol-3-yl)propane-1,1-diyl)bis(phosphonate) at 5 uM preincubated for 5 mins followed by NADPH addition measured after 30 mins by LC/MS analysis; assay type: ADME; details: 0.5 h; how it was run: as §3
Homo sapiens [13] = organism: Homo sapiens; experiment: Metal chelating activity in human PE/CA-PJ15 cells assessed as decrease in extracellular Ca2+ concentration by FURA-2 AM probe-based spectrophotofluorometric analysis; assay type: functional, cell-based; how it was run: as §1
Liver microsome [14] = experiment: Drug metabolism in human liver microsomes assessed as radical of 3-allyl-1H-indole/3-methyl-1H-indole formation by measuring remaining compound level at 5 uM preincubated for 5 mins followed by NADPH addition measured after 30 mins by LC/MS analysis; assay type: ADME; details: 0.5 h; how it was run: as §4
Liver microsome [15] = experiment: Drug metabolism in human liver microsomes assessed as radical of 3-allyl-5-fluoro-1H-indole formation by measuring remaining compound level at 5 uM preincubated for 5 mins followed by NADPH addition measured after 30 mins by LC/MS analysis; assay type: ADME; details: 0.5 h; how it was run: as §4

Compound	Activity (Homo sapiens [1]) [%]	Activity (Homo sapiens [2])	Activity (Homo sapiens [3])	Retention_time (Liver microsome [5]) [min]	also measured
CCOP(=O)(OCC)C(CCc1c[nH]c2cc(C(F)(F)F)ccc12)P(=O)(OCC)OCC	-5	Active	Active		
NCCC(O)(P(=O)([O-])O)P(=O)([O-])O.[Na+].[Na+]					logP [4]: -4.7
[CH]=CCc1c[nH]c2ccccc12				6.829	Drug metabolism (Liver microsome [6]): metabolite_detected
NCCCC(O)(P(=O)(O)O)P(=O)(O)O	-7	Active	Active		
[CH2]c1c[nH]c2ccccc12				5.183	Drug metabolism (Liver microsome [6]): metabolite_detected
O=P(O)(O)C(CCc1c[nH]c2ccccc12)P(=O)(O)O					Drug metabolism [7]: metabolite_detected
CCOP(=O)(OCC)C(CCc1c[nH]c2ccncc12)P(=O)(OCC)OCC	-6		inactive		Activity (Homo sapiens [8]): 36 nM; Activity (Homo sapiens [9]): 67 nM; Activity (Homo sapiens [10]): Dose-dependent effect; Activity (Homo sapiens [11]): inactive
CC(O)(P(=O)(O)O)P(=O)(O)O [ETIDRONATE DISODIUM]					logP ([4]; read-out: logP): -3.8
CCOP(=O)(OCC)C(CCc1c[nH]c2ccc(C(F)(F)F)cc12)P(=O)(OCC)OCC	-16.5	Active	Active		
[CH]=CCc1c[nH]c2ccc(F)cc12				5.628	Drug metabolism (Liver microsome [12]): metabolite_detected
CCOP(=O)(OCC)C(CCc1c[nH]c2ccccc12)P(=O)(OCC)OCC	-73	Active	Active	8.142	Activity (Homo sapiens [13]): Dose-dependent effect; Stability (Liver microsome [14]): 20%; Activity (Homo sapiens [11]): Active
O=P([O-])(O)C(O)(Cc1cccnc1)P(=O)(O)O.[Na+] [RISEDRONATE SODIUM]					logP [4]: -3.6
CCOP(=O)(OCC)C(CCc1c[nH]c2cc(F)ccc12)P(=O)(OCC)OCC	-18	Active	Active		
O=P(O)(O)C(CCc1c(C2Nc3ccccc3C2CCC(P(=O)(O)O)P(=O)(O)O)[nH]c2ccccc12)P(=O)(O)O (stereo unspecified)					Drug metabolism [7]: metabolite_detected
CCOP(=O)(OCC)C(CCc1c[nH]c2ccc(F)cc12)P(=O)(OCC)OCC	-34	Active	Active	8.365	Stability (Liver microsome [15]): 20%; Activity (Homo sapiens [11]): Active
O=P(O)(O)C(Cl)(Cl)P(=O)(O)O [CLODRONATE DISODIUM]	-12	Active	Active		logP ([4]; read-out: logP): -2.4
